UPR CHOP act: activators of apoptotic CHOP UPR arm, primary screen, cell-based, CHO-CHOP luciferase reporter, luminescence, uHTS; activation, % at 10 µM; AID 449763, 2010; UPR activation; percent of tunicamycin response over DMSO baseline; hit rate 0.34% among 330,000;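 active = at 10 µM dose, activation of 40% or more, normalized to positive control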
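Assay system: CHO cells with stable CHOP pathway luciferase reporter; Buffer or medium: F12 plus 10% serum; Times: 16-18 h cell attachment, then 6 h compound exposure, 37 °C; Signal: luciferase luminescence; Read-out basis: percent activation relative to tunicamycin control; Control set: tunicamycin high control, DMSO low control.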
CHOP inhibitor: inhibitors of CHOP promoter induction, primary screen, cell-based, unfolded protein response, luciferase reporter; CHO-K1 CHOP-promoter luciferase, tunicamycin-induced, 15-18 h; inhibition, % at 10 µM; hit rate 3.8% among 220,000;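 active = compounds that reduced the stress-induced luciferase reporter signal by more than about 70% of percent inhibition, limit read from the data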
XBP1 UPR activ: activators of adaptive XBP1 UPR arm, primary screen, cell-based, CHO-XBP1 luciferase reporter, luminescence, uHTS | hit rate 0.33% among 330,000 | activation, % at 20 µM | IRE1-XBP1 UPR activation; percent of tunicamycin response, DMSO as zero;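 active = versus positive control, 20 µM dose yields 30% or more activation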
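Material: CHO-XBP1 cells stably carrying IRE1-XBP1-driven luciferase reporter / Amount: 1000 cells per well / Compound: 20 µM, 1% DMSO / Times: 6 h treatment, 37 °C / Detection: luciferase luminescence / Measure: % activation of reporter signal versus tunicamycin and DMSO controls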
GAA850 FXN act: FXN promoter activators, primary screen, cell-based, luciferase luminescence, HEK293 lucGAA850. HEK293 lucGAA850 FXN promoter luciferase reporter, 24 h; percent of 10 µM SAHA response. activation, % at 6 µM. hit rate 0.56% among 360,000. AID 540364, 2011;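 active = activation above the average of all compounds screened plus 3 SD, cutoff fixed separately per campaign, cut at about 7.5% in these data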
UPR CHOP confirm: activators of apoptotic CHOP UPR arm, confirmation, cell-based, CHO-CHOP luciferase reporter, single concentration; AID 463112, 2010; shares compounds with UPR CHOP act; activation, % at 10 µM; CHO-CHOP cells, CHOP-luciferase reporter luminescence; percent of tunicamycin response, DMSO as zero; hit rate 64% among 1,000; in the data active = activation above about 33%
Each line names hits and unclear results; the compound was inactive in the other large screens (follow-up assays come after a bar, where shown). This is one part of a sample in which hits are shown more often than they occur.

N#CC(C#N)=C1C=CC=CN1/C(=C\c1ccccc1)C(=O)c1cccs1	UPR CHOP act 122 | UPR CHOP confirm 119
Oc1ccc(/C=N/N(c2ccccc2)c2ccccc2)cc1O	UPR CHOP act 107.0 (no result: CHOP inhibitor) | UPR CHOP confirm 32.6
COc1cc(C(Nc2ccccn2)c2ccc3ccc(C)nc3c2O)cc(OC)c1O (configuration not stated)	UPR CHOP act 262.7 (no result: CHOP inhibitor) | UPR CHOP confirm 251.2
CCN(CC)S(=O)(=O)c1cccc(C(=O)NC(C(=O)NCCc2ccccn2)C(C)C)c1 (configuration not stated)	none (no result: CHOP inhibitor)
CC(=O)OCCCNc1cc(Sc2ccc(C)cc2)c2nonc2c1[N+](=O)[O-]	UPR CHOP act 149.4, CHOP inhibitor 109.3 | UPR CHOP confirm inactive
CCOc1cc(C2c3c(-c4ccccc4)n[nH]c3C(=O)N2c2ccc(C(=O)O)cc2)ccc1O (configuration not stated)	UPR CHOP act 45.4 | UPR CHOP confirm inactive
Cc1cccc(CCNC(=O)CCS(=O)(=O)c2ccc(Br)cc2)c1	none
Cc1cc(C(=O)c2ccc(C(C)(C)C)cc2)c(NC(=O)CCl)s1	UPR CHOP act 50.3 | UPR CHOP confirm 93.7
CCCn1c(CN2CCN(C(=O)OCC)CC2)nc2cc(NC(=O)C(C)C)ccc21	UPR CHOP act 49.8 (no result: CHOP inhibitor) | UPR CHOP confirm inactive
CC(C)c1ccc(N2C(=O)CC(Sc3nc4ccccc4o3)C2=O)cc1 (configuration not stated)	UPR CHOP act 199.0 | UPR CHOP confirm 95.5
Cc1ccc(N2CC3=C(C2=O)C(c2ccccc2)NC(=O)N3C)cc1 (configuration not stated)	none
Fc1ccc2[nH]c3c(N4CCN(c5ccccc5)CC4)ncnc3c2c1	none
COc1cc(NC(=O)CNc2cccc(S(=O)(=O)N3CCOCC3)c2)cc(OC)c1	UPR CHOP act 40.8 (no result: CHOP inhibitor) | UPR CHOP confirm inactive
CC(=O)N(\C=C/C=C/C=C1\Sc2ccccc2C1=O)c1ccccc1	UPR CHOP act 63.9 | UPR CHOP confirm 35.1
CC1=C/C(=N\OC(=O)/C=C/c2ccccc2)C(C)=CC1=O	UPR CHOP act 106.6 | UPR CHOP confirm 41.4
Cc1ccc(-c2nc(SCC(=O)Nc3cc(C)on3)c3c(=O)n(C)c(=O)n(C)c3n2)cc1	UPR CHOP act 58 (no result: CHOP inhibitor) | UPR CHOP confirm 104
S=C1SCN(Cc2ccccn2)CN1Cc1ccco1	UPR CHOP act 101.5 | UPR CHOP confirm 50.1
CS/C(=N\S(=O)(=O)c1ccccc1)c1ccccc1	none
CNC(=O)NC(=O)CSc1cccc(C(F)(F)F)c1	none
CNS(=O)(=O)c1cccc(C(=O)OCc2csc(-c3ccccc3)n2)c1	none
COCCn1c(=NC(=O)CCS(=O)(=O)c2ccccc2)sc2cc(C)ccc21	none (no result: CHOP inhibitor)
CCOC(=O)c1cnc(-n2nc(C)cc2C)nc1NCc1ccccc1	UPR CHOP act 73.7 | UPR CHOP confirm inactive
C=CCc1cccc(/C=N/NC(=O)c2ccccc2OC)c1O	UPR CHOP act 127 | UPR CHOP confirm inactive
CCOC(=O)C1CCN(Cc2cc(=O)oc3c(C)c(C)ccc23)CC1	none (no result: CHOP inhibitor)
CCOc1ccc2nc(Cl)c(C3CC(c4ccccc4)=NN3C(=O)c3ccco3)cc2c1 (configuration not stated)	UPR CHOP act 123.7, CHOP inhibitor 95.8, XBP1 UPR activ 121.9 (no result: GAA850 FXN act) | UPR CHOP confirm inactive
O=C1O/C(=C\c2ccccc2)c2ccccc21	none
CN1CCN(c2ccc(NC(=O)c3ccc([N+](=O)[O-])o3)cc2Cl)CC1	UPR CHOP act 98.7 (no result: CHOP inhibitor) | UPR CHOP confirm 59.5
CCOc1cc(/C=N\NC(=O)c2ccc(NC(=O)CC)cc2)ccc1OC(=O)c1ccccc1	UPR CHOP act 56.7, CHOP inhibitor 74.8 | UPR CHOP confirm inactive
CC(=O)Nc1ccc(C(=O)N2CCCC(c3cc(C(=O)Nc4ccccc4Cl)no3)C2)cc1 (configuration not stated)	none (no result: UPR CHOP act, CHOP inhibitor, XBP1 UPR activ)

Assay outcomes: PubChem BioAssay, several laboratories
